Source: PubChem BioAssay AID504346 (Broad Institute, 2011)
Calls of active or inactive are those of the source.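 How the source made its calls: active means fitted curve reaches 10% of the positive control caspase activation at or below the top valid tested dose; inactive means signal shifts the opposite way, plus the rest.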

tested on: not listed separately; assay: caspase activation in unprimed MEWO cells, dose response, counter-screen for Bcl2-A1 inhibitor project, cell-based, human MEWO, caspase luminescence, dry powder, set 3 (AID 504346); details: MEWO unprimed cells, caspase-Glo luminescence, 3 h; at 35 µM (top of the series)
Summary of the method: (§1)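 Test system: unprimed human MEWO cells engineered to express A1 / Input: 2500 cells/well / Buffer or medium: RPMI-1640 plus 10% FBS / Dosing: compound delivered to cells by pin transfer / Timing: 3 h compound at 37 °C, 1 h reagent at RT / Technique: CaspaseGlo luminescence / Evaluation: caspase activation level per well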

| SMILES | caspase activation |
| --- | --- |
| COc1ccc(N2CCN(c3nc(NCCc4ccc(OC)c(OC)c4)nc(N4CCOCC4)n3)CC2)cc1 | -0.115% (inactive) |
| Cc1ccc(Sc2c(Sc3ccc(C)cc3)c3ccccc3n(Cc3ccccc3)c2=O)cc1 | 0.136% (inactive) |
| Cc1ccc(Sc2c([N+](=O)[O-])c(=O)n(C)c3ccccc23)cc1 | 1.27% (inactive) |
| COCCn1c(=O)c(Sc2ccc(C)cc2)c(Sc2ccc(C)cc2)c2ccccc21 | 1.05% (inactive) |
| COc1c([N+](=O)[O-])c(=O)n(C)c2ccccc12 | -0.158% (inactive) |
| Cc1ccc(S(=O)(=O)c2c([N+](=O)[O-])c(=O)n(C)c3ccccc23)cc1 | 2.24% (inactive) |
| Cc1ccc(Sc2c([N+](=O)[O-])c(=O)n(Cc3ccccc3)c3ccccc23)cc1 | 0.173% (inactive) |
| O=c1[nH]c2ccccc2c(O)c1[N+](=O)[O-] | -0.15% (inactive) |
| C/C(=N\Nc1nc(N2CCCCC2)nc(N2CCCCC2)n1)c1ccc(F)cc1 | -0.441% (inactive) |
| CCn1c(=O)c([N+](=O)[O-])c(Sc2ccc(C)cc2)c2ccccc21 | 2.11% (inactive) |
| COCCn1c(=O)c([N+](=O)[O-])c(Sc2ccc(C)cc2)c2ccccc21 | 1.99% (inactive) |
| Cn1c(=O)c(Sc2ccccn2)c(Sc2ccccn2)c2ccccc21 | -0.272% (inactive) |
| COc1ccc(CCNc2nc(N3CCCC3)nc(N3CCCC3)n2)cc1OC | 0.039% (inactive) |
| CCn1c(=O)c(Sc2ccc(C)cc2)c(Sc2ccc(C)cc2)c2ccccc21 | 1.36% (inactive) |
| Cn1c(=O)c([N+](=O)[O-])c(Sc2ccccn2)c2ccccc21 | 3.69% (inactive) |
| COc1nc2ccccc2c(Cl)c1[N+](=O)[O-] | 0.103% (inactive) |
| COc1nc2ccccc2c(Sc2ccc(C)cc2)c1[N+](=O)[O-] | 0.891% (inactive) |
| Cc1ccc(Sc2c(Sc3ccc(C)cc3)c3ccccc3n(C)c2=O)cc1 | 0.838% (inactive) |
| O=C(COc1ccc(Cl)cc1Cl)NNc1nc(N2CCOCC2)nc(N2CCOCC2)n1 | -0.692% (inactive) |
| Cn1c(=O)c([N+](=O)[O-])c(Cl)c2ccccc21 | 8.42% (inactive) |
| COc1ccc(CCNc2nc(N3CCOCC3)nc(N3CCOCC3)n2)cc1OC | 0.746% (inactive) |
| CCn1c(=O)c([N+](=O)[O-])c(Cl)c2ccccc21 | 5.44% (inactive) |

tested on: MEWO unprimed cells, caspase-Glo luminescence, 3 h; assay: as above; details: not given
Summary of the method: as §1

| SMILES | AC10 |
| --- | --- |
| O=c1c([N+](=O)[O-])c(Cl)c2ccccc2n1Cc1ccccc1 | 33.6 µM |
| COCCn1c(=O)c([N+](=O)[O-])c(Cl)c2ccccc21 | > 35 µM (inactive) |
| Cn1c(=O)c([N+](=O)[O-])c(S(C)(=O)=O)c2ccccc21 | > 35 µM (inactive) |
| CC1(C)CCC(c2ccc(Cl)cc2)=C(CN2CCN(c3ccc(C(=O)NS(=O)(=O)c4ccc(N[C@H](CCN5CCOCC5)CSc5ccccc5)c(S(=O)(=O)C(F)(F)F)c4)cc3)CC2)C1 | 3.09 µM |
| O=c1[nH]c2ccccc2c(Cl)c1[N+](=O)[O-] | > 35 µM (inactive) |
